# Key:
# Assay type in all cases: functional
# CCRF-CEM = assay: Growth inhibition of human CCRF-CEM cells after 48 hrs by SRB assay
# How it was run: (§1)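 NCI-60 panel screen. Cells exposed for 48 h to five concentrations (10−4, 10−5, 10−6, 10−7 and 10−8 M). Sulforhodamine B optical density is read just before compound addition (time zero) and after 48 h, for both treated and vehicle-control wells. Percent growth is calculated against control. GI50 is the concentration giving a 50% reduction in net cell growth relative to cell numbers on day 0.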
# K562 = assay: Growth inhibition of human K562 cells after 48 hrs by SRB assay; settings: K562, 48 h; how it was run: as §1
# [1] = Growth inhibition of human MOLT4 cells after 48 hrs by SRB assay; settings: MOLT-4, 48 h; how it was run: as §1
# [2] = Growth inhibition of human RPMI8226 cells after 48 hrs by SRB assay; settings: RPMI-8226, 48 h; how it was run: as §1
# SR = assay: Growth inhibition of human SR cells after 48 hrs by SRB assay
# How it was run: (§2)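 NCI-60 panel cells; preliminary single-dose screen at 10−5 M, then five-dose testing at 10−4 to 10−8 M (tenfold steps) with 48 h exposure. SRB-stained optical density read before compound addition (time zero), after 48 h with compound, and with vehicle control. Percent growth is calculated against control. GI50 is the concentration giving 50% reduction in net growth relative to day-0 cell number.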
# A549 = assay: Growth inhibition of human A549/ATCC cells after 48 hrs by SRB assay; settings: A549, 48 h; how it was run: as §1
# [3] = Growth inhibition of human EKVX cells after 48 hrs by SRB assay; how it was run: as §1
# HOP-62 = assay: Growth inhibition of human HOP62 cells after 48 hrs by SRB assay; settings: HOP-62, 48 h; how it was run: as §1
# [4] = Growth inhibition of human HOP92 cells after 48 hrs by SRB assay; settings: HOP-92, 48 h; how it was run: as §1
# NCI-H226 = assay: Growth inhibition of human NCI-H226 cells after 48 hrs by SRB assay; settings: NCI-H226, 48 h; how it was run: as §1
# NCI-H23 = assay: Growth inhibition of human NCI-H23 cells after 48 hrs by SRB assay; settings: NCI-H23, 48 h; how it was run: as §1
# NCI-H322M = assay: Growth inhibition of human NCI-H322M cells after 48 hrs by SRB assay; how it was run: as §1
# NCI-H460 = assay: Growth inhibition of human NCI-H460 cells after 48 hrs by SRB assay; settings: NCI-H460, 48 h; how it was run: as §1
# NCI-H522 = assay: Growth inhibition of human NCI-H522 cells after 48 hrs by SRB assay; settings: NCI-H522, 48 h; how it was run: as §1
# [5] = Growth inhibition of human COLO205 cells after 48 hrs by SRB assay; settings: COLO 205, 48 h; how it was run: as §1
# [6] = Growth inhibition of human HCC2998 cells after 48 hrs by SRB assay; settings: HCC 2998, 48 h; how it was run: as §1
# HCT-116 = assay: Growth inhibition of human HCT116 cells after 48 hrs by SRB assay; settings: HCT-116, 48 h; how it was run: as §1
# HCT-15 = assay: Growth inhibition of human HCT15 cells after 48 hrs by SRB assay; settings: HCT-15, 48 h; how it was run: as §1
# HT-29 = assay: Growth inhibition of human HT-29 cells after 48 hrs by SRB assay; settings: HT-29, 48 h; how it was run: as §1
# KM12 = assay: Growth inhibition of human KM12 cells after 48 hrs by SRB assay; settings: KM12, 48 h; how it was run: as §1
# SW-620 = assay: Growth inhibition of human SW620 cells after 48 hrs by SRB assay; settings: SW-620, 48 h; how it was run: as §2
# SF-268 = assay: Growth inhibition of human SF268 cells after 48 hrs by SRB assay; settings: SF-268, 48 h; how it was run: as §1
# [7] = Growth inhibition of human SF295 cells after 48 hrs by SRB assay; settings: SF-295, 48 h; how it was run: as §1
# [8] = Growth inhibition of human SF539 cells after 48 hrs by SRB assay; settings: SF-539, 48 h; how it was run: as §1
# SNB-19 = assay: Growth inhibition of human SNB19 cells after 48 hrs by SRB assay; settings: SNB-19, 48 h; how it was run: as §1
# SNB-75 = assay: Growth inhibition of human SNB75 cells after 48 hrs by SRB assay; settings: SNB-75, 48 h; how it was run: as §2
# U-251 = assay: Growth inhibition of human U251 cells after 48 hrs by SRB assay; settings: U-251, 48 h; how it was run: as §2
# [9] = Growth inhibition of human LOXIMVI cells after 48 hrs by SRB assay; settings: LOX IMVI; how it was run: as §1
# Malme-3M = assay: Growth inhibition of human MALME-3M cells after 48 hrs by SRB assay; how it was run: as §1
# M14 = assay: Growth inhibition of human M14 cells after 48 hrs by SRB assay; settings: M14, 48 h; how it was run: as §1
# MDA-MB-435 = assay: Growth inhibition of human MDA-MB-435 cells after 48 hrs by SRB assay; settings: MDA-MB-435, 48 h; how it was run: as §1
# SK-MEL-2 = assay: Growth inhibition of human SK-MEL-2 cells after 48 hrs by SRB assay; settings: SK-MEL-2, 48 h; how it was run: as §1
# SK-MEL-28 = assay: Growth inhibition of human SK-MEL-28 cells after 48 hrs by SRB assay; settings: SK-MEL-28, 48 h; how it was run: as §1
# SK-MEL-5 = assay: Growth inhibition of human SK-MEL-5 cells after 48 hrs by SRB assay; settings: SK-MEL-5, 48 h; how it was run: as §1
# UACC-257 = assay: Growth inhibition of human UACC257 cells after 48 hrs by SRB assay; settings: UACC-257, 48 h; how it was run: as §2
# UACC-62 = assay: Growth inhibition of human UACC62 cells after 48 hrs by SRB assay; settings: UACC-62, 48 h; how it was run: as §2
# IGROV-1 = assay: Growth inhibition of human IGROV1 cells after 48 hrs by SRB assay; settings: IGROV-1, 48 h; how it was run: as §1
# OVCAR-3 = assay: Growth inhibition of human OVCAR3 cells after 48 hrs by SRB assay; settings: OVCAR-3, 48 h; how it was run: as §1
# OVCAR-4 = assay: Growth inhibition of human OVCAR4 cells after 48 hrs by SRB assay; settings: OVCAR-4, 48 h; how it was run: as §1
# OVCAR-5 = assay: Growth inhibition of human OVCAR5 cells after 48 hrs by SRB assay; settings: OVCAR-5, 48 h; how it was run: as §1
# OVCAR-8 = assay: Growth inhibition of human OVCAR8 cells after 48 hrs by SRB assay; settings: OVCAR-8, 48 h; how it was run: as §1
# [10] = Growth inhibition of human NCI-ADR-RES cells after 48 hrs by SRB assay; how it was run: as §1
# SK-OV-3 = assay: Growth inhibition of human SKOV3 cells after 48 hrs by SRB assay; settings: SK-OV-3, 48 h; how it was run: as §1
# 786-0 = assay: Growth inhibition of human 786-0 cells after 48 hrs by SRB assay; settings: 786-0, 48 h; how it was run: as §1
# A498 = assay: Growth inhibition of human A498 cells after 48 hrs by SRB assay; settings: A498, 48 h; how it was run: as §1
# ACHN = assay: Growth inhibition of human ACHN cells after 48 hrs by SRB assay; how it was run: as §1
# CAKI-1 = assay: Growth inhibition of human Caki1 cells after 48 hrs by SRB assay; settings: CAKI-1, 48 h; how it was run: as §1
# [11] = Growth inhibition of human RXF393 cells after 48 hrs by SRB assay; settings: RXF 393, 48 h; how it was run: as §1
# SN12C = assay: Growth inhibition of human SN12C cells after 48 hrs by SRB assay; how it was run: as §1
# TK-10 = assay: Growth inhibition of human TK10 cells after 48 hrs by SRB assay; settings: TK-10, 48 h; how it was run: as §2
# UO-31 = assay: Growth inhibition of human UO31 cells after 48 hrs by SRB assay; settings: UO-31, 48 h; how it was run: as §2
# PC-3 = assay: Growth inhibition of human PC3 cells after 48 hrs by SRB assay; settings: PC-3, 48 h; how it was run: as §1
# DU-145 = assay: Growth inhibition of human DU145 cells after 48 hrs by SRB assay; settings: DU-145, 48 h; how it was run: as §1
# MCF7 = assay: Growth inhibition of human MCF7 cells after 48 hrs by SRB assay; settings: MCF7, 48 h; how it was run: as §1
# MDA-MB-231 = assay: Growth inhibition of human MDA-MB-231/ATCC cells after 48 hrs by SRB assay; settings: MDA-MB-231, 48 h; how it was run: as §1
# [12] = Growth inhibition of human Hs578T cells after 48 hrs by SRB assay; settings: Hs-578T; how it was run: as §1
# [13] = Growth inhibition of human BT549 cells after 48 hrs by SRB assay; settings: BT-549, 48 h; how it was run: as §1
structure (smiles),measurement,setting,value
COc1cc(/C=C/c2cc3ccccc3s2)cc(OC)c1OC,GI50,CCRF-CEM,262 nM
same,GI50,K562,88 nM
same,GI50,[1],424 nM
same,GI50,[2],268 nM
same,GI50,SR,120 nM
same,GI50,A549,310 nM
same,GI50,[3],10300 nM
same,GI50,HOP-62,420 nM
same,GI50,[4],322 nM
same,GI50,NCI-H226,442 nM
same,GI50,NCI-H23,324 nM
same,GI50,NCI-H322M,649 nM
same,GI50,NCI-H460,351 nM
same,GI50,NCI-H522,153 nM
same,GI50,[5],209 nM
same,GI50,[6],307 nM
same,GI50,HCT-116,246 nM
same,GI50,HCT-15,328 nM
same,GI50,HT-29,234 nM
same,GI50,KM12,213 nM
same,GI50,SW-620,293 nM
same,GI50,SF-268,985 nM
same,GI50,[7],442 nM
same,GI50,[8],299 nM
same,GI50,SNB-19,362 nM
same,GI50,SNB-75,190 nM
same,GI50,U-251,338 nM
same,GI50,[9],382 nM
same,GI50,Malme-3M,826 nM
same,GI50,M14,169 nM
same,GI50,MDA-MB-435,36 nM
same,GI50,SK-MEL-2,323 nM
same,GI50,SK-MEL-28,346 nM
same,GI50,SK-MEL-5,267 nM
same,GI50,UACC-257,520 nM
same,GI50,UACC-62,185 nM
same,GI50,IGROV-1,520 nM
same,GI50,OVCAR-3,224 nM
same,GI50,OVCAR-4,553 nM
same,GI50,OVCAR-5,547 nM
same,GI50,OVCAR-8,352 nM
same,GI50,[10],70 nM
same,GI50,SK-OV-3,263 nM
same,GI50,786-0,445 nM
same,GI50,A498,213 nM
same,GI50,ACHN,810 nM
same,GI50,CAKI-1,4350 nM
same,GI50,[11],168 nM
same,GI50,SN12C,666 nM
same,GI50,TK-10,566 nM
same,GI50,UO-31,513 nM
same,GI50,PC-3,276 nM
same,GI50,DU-145,402 nM
same,GI50,MCF7,285 nM
same,GI50,MDA-MB-231,450 nM
same,GI50,[12],275 nM
same,GI50,[13],326 nM
